Assay outcomes as filed in PubChem BioAssay.
CAL PDZ FP-1: blocks peptide binding to the human CAL PDZ domain; inhibition, % at 24.9 µM; purified CAL PDZ, TMR-peptide fluorescence polarization, 1 h; AID 602252; 300,000 compounds, 0.92% hits;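 active means mean inhibition of at least 30% with at least half of replicates also reaching 30%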
CAL PDZ FP-2: inhibitors of human CAL PDZ peptide binding | Q9HD26 | purified CAL PDZ, TMR-peptide fluorescence polarization, 1 h | inhibition, % at 20 µM | 330,000 compounds, 0.02% hits;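 active means highest replicate inhibition of at least 40%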
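System: tagged CAL PDZ domain. Schedule: 1 h room-temperature incubation prior to read. Signal: fluorescence polarization (mP). Measure: percent inhibition from loss of millipolarization.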
ARNT TACC3 PPI: disrupts binding between human ARNT and TACC3. 390,000 compounds, 0.66% hits. AlphaScreen His-ARNT PAS-B/GST-TACC3 binding, luminescence; TACC3 fragment carries E629A point mutation. inhibition, % at 9.99 µM;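 active means mean inhibition of replicates at least 50% and at least half of replicates each reaching 50%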
Numbers stand for hits; 0 = inactive; - = not tested or not shown. In the library only some 1.2% were active in any assay of this set; here they are far more common.

SMILES | CAL PDZ FP-1 | CAL PDZ FP-2 | ARNT TACC3 PPI
CCOC(=O)C1=NNC(C(=O)c2ccccc2)C1c1ccc(C)cc1 (stereo not drawn) | 58.7 | 0 | 0
CC(=O)OCC(=O)[C@@]1(O)CC[C@H]2[C@@H]3CCC4=CC(=O)CC[C@]4(C)[C@H]3[C@@H](O)C[C@@]21C | 0 | 0 | 0
CC(=O)OCC(=O)[C@@]1(O)CC[C@H]2[C@@H]3CCC4=CC(=O)CC[C@]4(C)[C@H]3C(=O)C[C@@]21C | - | 0 | 0
O=C1CN2NC(=S)N(c3ccc(Cl)cc3)C2=CN1c1ccc(Cl)cc1 | 0 | 0 | 0
O=C(CSc1ccccn1)N/N=C/c1ccccc1[N+](=O)[O-] | 0 | 0 | 0
COc1ccc(S(=O)(=O)Nc2ccc3c(c2)CC(=O)N([C@H](C)CO)C[C@@H](C)[C@H](CN(C)S(=O)(=O)c2ccccc2)O3)cc1 | - | - | 0
CC(C)NC(=O)N(C)C[C@H]1Oc2ccc(NS(=O)(=O)c3ccc(Cl)cc3)cc2C(=O)N([C@@H](C)CO)C[C@H]1C | - | - | 0
CN(C)S(=O)(=O)c1ccc(Cl)c(NC(=O)CN2CCc3ccccc3C2)c1 | 0 | 0 | 0
Cc1noc(C)c1NC(=O)Nc1ccc2c(c1)C(=O)N([C@@H](C)CO)C[C@@H](C)[C@H](CN(C)C(=O)Nc1ccc(F)cc1)O2 | - | - | 0
COC(=O)C1CCN(C(=O)C2CCC(=O)N(CCc3cccc(F)c3)C2)CC1 (stereo not drawn) | 0 | 0 | 0
O=C(Cc1n[nH]c(=O)c2ccccc12)OCC(=O)c1ccc(F)cc1 | 0 | 0 | 0
COc1ccc(OC)c(N2C(=O)c3cccnc3C2=O)c1 | 0 | 0 | 47
C[C@H]1CN([C@@H](C)CO)C(=O)c2cccc(NS(C)(=O)=O)c2O[C@@H]1CN(C)Cc1ccc(C(=O)O)cc1 | - | - | 0
O=C(CSc1nnc(-c2ccccn2)o1)Nc1cccc(Cl)c1 | 0 | 0 | 0
CCCc1sc(N/N=C/c2ccccn2)nc1-c1ccc(F)cc1 | 0 | 0 | 67
C[C@H]1CN([C@@H](C)CO)S(=O)(=O)c2ccc(C3=CCCCC3)cc2O[C@@H]1CN(C)Cc1ccccc1F | - | - | 0
CO[C@@H]1CN(C)C(=O)c2ccc(NC(C)=O)cc2OC[C@@H](C)N(CC2CCCCC2)C[C@@H]1C | - | - | 0
O=C(CN1CC(c2ccccc2)CC1=O)N/N=C/c1cc(Br)ccc1O (stereo not drawn) | 0 | 0 | 48
COC(Cc1nnc(SC)n1-c1ccc(Cl)cc1)OC | 0 | 0 | 0
COc1ccccc1C(=O)COC(=O)Cc1n[nH]c(=O)c2ccccc12 | 31.1 | 0 | 0
CN(Cc1cccc(F)c1)C(=O)C1CC(=O)N(c2ccc3c(c2)OCCO3)C1 (stereo not drawn) | 40 | 0 | 0
Cn1c(CC(=O)Nc2ccccc2F)nnc1SCC(=O)Nc1ccccc1Br | 41.8 | 0 | 0
O=C(CSc1ccccn1)N/N=C/c1cc([N+](=O)[O-])ccc1O | 0 | 0 | 75.8
C[C@H](CO)N1C[C@H](C)[C@@H](CN(C)Cc2ccc(Oc3ccccc3)cc2)Oc2ccc(NS(C)(=O)=O)cc2CC1=O | - | - | 0
O=C(COc1ccc(Br)cc1F)Nc1nnc(C2CC2)s1 | 0 | 0 | 0
SMILES | CAL PDZ FP-1 | CAL PDZ FP-2 | ARNT TACC3 PPI
Cc1nc(Nc2ccc(C(=O)O)cc2)sc1-c1ccccc1 | 56 | 0 | 0
c1ccc(N2CCN(Cc3cnc(N4CCOCC4)s3)CC2)cc1 | 0 | 0 | -
COc1ccc(C2c3ccc(O)cc3Oc3ncn4nc(-c5ccccn5)nc4c32)cc1OC (stereo not drawn) | 0 | 0 | 59.0
O=C(C[C@@H]1C=C[C@H](NC(=O)Nc2ccc(F)cc2)[C@H](CO)O1)NCc1ccccn1 | - | - | 0
CN(CCC1CCOCC1)C(=O)CC1C(=O)NCCN1Cc1ccoc1 (stereo not drawn) | 0 | 0 | 0
C[C@@H]1CN([C@@H](C)CO)C(=O)c2cccc(NC(=O)Nc3ccc4c(c3)OCO4)c2O[C@H]1CN(C)Cc1ccc(Cl)c(Cl)c1 | - | - | 0
CCCC#Cc1ccc2c(c1)O[C@H](CN(C)CCC)[C@@H](C)CN([C@H](C)CO)S2(=O)=O | - | - | 0
O=C(NCC1CCOCC1)C1CCC(=O)N(Cc2cccc(C(F)(F)F)c2)C1 (stereo not drawn) | 32 | 0 | 0
COc1ccc(-c2cnc3c(c2)C(=O)N([C@H](C)CO)C[C@H](C)[C@H](CN(C)S(=O)(=O)c2cn(C)cn2)O3)cc1 | - | - | 0
COc1ccccc1NC(=O)N[C@@H]1CC[C@H](CCn2cc(-c3ccccc3OC)nn2)O[C@H]1CO | - | - | 0
COc1ccccc1OCCNC(=O)c1ccc(Br)cc1 | 33 | - | 0
CO[C@@H]1CN(C)C(=O)c2ccc(NC(=O)C3CCOCC3)cc2OC[C@H](C)N(Cc2cccnc2)C[C@H]1C | - | - | 0
CC(=O)NC(c1ccc(C(C)C)cc1)c1ccc2cccnc2c1O (stereo not drawn) | 0 | 0 | 0
CN(C)C(=O)[C@@H]1[C@@H](CO)[C@@H]2Cn3c(ccc(C4=CCCC4)c3=O)[C@H]1N2C(=O)c1ccccc1 | - | - | 0
COc1ccc(S(=O)(=O)N(C)C[C@H]2OCCCC[C@@H](C)Oc3ccc(NC(=O)NC4CCCCC4)cc3C(=O)N([C@@H](C)CO)C[C@@H]2C)cc1 | - | - | 0
Cc1ccc(S(=O)(=O)N(C)C[C@H]2Oc3ccc(NS(=O)(=O)c4c(C)noc4C)cc3C(=O)N([C@@H](C)CO)C[C@@H]2C)cc1 | - | - | 0
C[C@H](CO)N1C[C@H](C)[C@@H](CN(C)C(=O)c2ccccc2F)Oc2ncc(-c3cncnc3)cc2C1=O | - | - | 0
COc1ccc(CN(C)C[C@@H]2OCCCC[C@@H](C)Oc3ccc(NS(=O)(=O)c4ccc(C)cc4)cc3C(=O)N([C@H](C)CO)C[C@H]2C)cc1 | - | - | 0
COc1ccc(CCNC(=O)c2ccc(Br)cc2)cc1 | 42 | - | 0
Cc1cc(-n2c(=S)sc3c(=O)n(-c4ccc(F)cc4)c(SCC(=O)O)nc32)ccc1Cl | 0 | 0 | 22
Cc1c(NC(=S)N/N=C/c2ccc([N+](=O)[O-])cc2O)c(=O)n(-c2ccccc2)n1C | 0 | 0 | 61.3
O=C(NC(=S)NCCN1CCOCC1)c1ccc(F)cc1 | 0 | 0 | 0
C[C@H](CO)N1C[C@H](C)[C@H](CN(C)C(=O)c2ccncc2)OCCCC[C@H](C)Oc2ccc(NS(=O)(=O)c3ccccc3)cc2C1=O | - | - | 0
C[C@@H]1CN([C@@H](C)CO)C(=O)Cc2cc(NC(=O)Nc3ccc4c(c3)OCO4)ccc2O[C@H]1CN(C)C(=O)Nc1ccc(F)cc1 | - | - | 0
O=C(NC1CCCCC1)C1CCN(c2nccs2)CC1 | 33 | 0 | -
SMILES | CAL PDZ FP-1 | CAL PDZ FP-2 | ARNT TACC3 PPI
CCCNC(=O)Nc1ccc2c(c1)OC[C@H](C)N(C(=O)CC)C[C@@H](C)[C@H](OC)CN(C)C2=O | - | - | 0
CCn1c(=O)cc(SCC(=O)NCCCN2CCC(C)CC2)c2ccccc21 | 31 | 0 | 0
CCCNC(=O)C[C@@H]1C[C@@H]2c3cc(NC(=O)C4CCC4)ccc3O[C@@H]2[C@@H](CO)O1 | - | - | 0
CC(C)Cc1nnc(NC(=O)CCC(=O)N2CCN(c3ccc(F)cc3)CC2)s1 | 40.9 | 0 | 0
CC(C)(C)NS(=O)(=O)c1cc(C(=O)O)ccc1Cl | 0 | 0 | 0
Cc1ccccc1S(=O)(=O)N(C)C[C@H]1OCc2cn(nn2)CCCC(=O)N([C@H](C)CO)C[C@H]1C | - | - | 0
Cc1ccc(S(=O)(=O)Nc2cccc3cccnc23)cc1 | 42 | 0 | 50
O=C(NCCN1CCOCC1)c1ccc2c(c1)N(Cc1ccccc1)CCS2 | - | 0 | 0
Cc1cccc(NC(=S)N(CCN2CCOCC2)Cc2cc3cc4c(cc3[nH]c2=O)OCCO4)c1 | 0 | 0 | 0
